Measured values reported in ChEMBL document CHEMBL1121557, “Chemistry, pharmacology, and structure-activity relationships with a new type of imidazolines exerting a specific bradycardic action at a cardiac site” (J Med Chem, 1980).

system: not listed separately; assay: Partition coefficient (logD7.4); details: octanol/water, pH 7.4

Row | SMILES | logD
1 | CC(C)=CCN(C1=NCCN1)c1c(Br)cccc1Br | -0.14
2 | Fc1cccc(Cl)c1N(CC1CC1)C1=NCCN1 | -0.98
3 | Brc1cccc(Br)c1N(C1=NCCN1)C1CCCCC1 | 0.14
4 | Fc1cccc(F)c1N(CC1CC1)C1=NCCN1 | -1.41
5 | C#CCN(C1=NCCN1)c1c(Br)cccc1Br | -0.18
6 | CC(C)CCN(C1=NCCN1)c1c(Br)cccc1Br | 0.16
7 | Fc1cccc(C(F)(F)F)c1N(CC1CC1)C1=NCCN1 | -0.95
8 | Clc1cccc(Br)c1N(CC1CC1)C1=NCCN1 | -0.79
9 | C/C=C/CN(C1=NCCN1)c1c(Br)cccc1Br | -0.49
10 | Brc1cccc(Br)c1N(Cc1cccs1)C1=NCCN1 | -0.1
11 | Brc1cccc(Br)c1N(Cc1ccco1)C1=NCCN1 | -0.52
12 | CCCCCN(C1=NCCN1)c1c(Br)cccc1Br | 0.32

The next lines start with the values.

Row | logD | SMILES
13 | -0.29 | Brc1cccc(Br)c1N(C1=NCCN1)C1CCCC1
14 | -2.5 | CCCCN(C1=NCCN1)c1c(Br)cccc1Br
15 | -0.99 | Cc1cccc(Cl)c1N(CC1CC1)C1=NCCN1
16 | -0.06 | Brc1cccc(Br)c1N(CC1CCC1)C1=NCCN1
17 | -0.52 | Brc1ccc(Br)c(N(CC2CC2)C2=NCCN2)c1
18 | -0.63 | N=C(N)N(CC1CC1)c1c(Br)cccc1Br
19 | 0.32 | Brc1cccc(Br)c1N(CC1CCCC1)C1=NCCN1
20 | -0.31 | Brc1ccc(N(CC2CC2)C2=NCCN2)c(Br)c1
21 | -0.64 | CC(C)CN(C1=NCCN1)c1c(Br)cccc1Br

system: Rattus norvegicus; assay: Dose required to decrease heart rate after iv injection to spinal rats; format: functional; details: not given
Method in brief: (§1)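 Male Chbb:THOM rats, 200–250 g, under pentobarbital sodium 50 mg/kg ip, atropine sulfate 1 mg/kg sc, trachea cannulated. Medulla cut at C1, brain destroyed, artificially ventilated. Jugular iv injections given cumulatively, dose doubled every 2 min, 3 doses per animal, top cumulative dose 10 mg/kg. ECG-triggered tachograph heart rate. D150 (dose lowering rate 150 beats/min) read graphically from log dose–response curves; n = 6 rats.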

Row | SMILES | D150
22 | Brc1cccc(Br)c1N(C1=NCCN1)C1CCCC1 | 1 mg/kg
23 | CC(C)=CCN(C1=NCCN1)c1c(Br)cccc1Br | 3.5 mg/kg
24 | CCCCN(C1=NCCN1)c1c(Br)cccc1Br | 1.35 mg/kg
25 | Cc1cccc(Cl)c1N(CC1CC1)C1=NCCN1 | 1.85 mg/kg
26 | Brc1cccc(Br)c1N(CC1CCC1)C1=NCCN1 | 1.2 mg/kg
27 | Fc1cccc(Cl)c1N(CC1CC1)C1=NCCN1 | 0.74 mg/kg
28 | Brc1cccc(Br)c1N(C1=NCCN1)C1CCCCC1 | 2.6 mg/kg
29 | Fc1cccc(F)c1N(CC1CC1)C1=NCCN1 | 4.8 mg/kg
30 | C#CCN(C1=NCCN1)c1c(Br)cccc1Br | 1.25 mg/kg
31 | Brc1ccc(Br)c(N(CC2CC2)C2=NCCN2)c1 | 5 mg/kg
32 | CC(C)CCN(C1=NCCN1)c1c(Br)cccc1Br | 1.3 mg/kg
33 | Fc1cccc(C(F)(F)F)c1N(CC1CC1)C1=NCCN1 | 1.8 mg/kg
34 | Clc1cccc(Br)c1N(CC1CC1)C1=NCCN1 | 0.42 mg/kg
35 | N=C(N)N(CC1CC1)c1c(Br)cccc1Br | >10 mg/kg
36 | Brc1cccc(Br)c1N(CC1CCCC1)C1=NCCN1 | 1.3 mg/kg
37 | C/C=C/CN(C1=NCCN1)c1c(Br)cccc1Br | 0.7 mg/kg
38 | Brc1ccc(N(CC2CC2)C2=NCCN2)c(Br)c1 | 10 mg/kg
39 | Brc1cccc(Br)c1N(Cc1cccs1)C1=NCCN1 | 1.9 mg/kg
40 | Brc1cccc(Br)c1N(Cc1ccco1)C1=NCCN1 | 2.8 mg/kg
41 | CCCCCN(C1=NCCN1)c1c(Br)cccc1Br | 1.6 mg/kg
42 | CC(C)CN(C1=NCCN1)c1c(Br)cccc1Br | 1.35 mg/kg

species on record: Rattus norvegicus; assay: Evaluated for decreased heart rate in spinal rats, relative activity was determined; format: functional; details: not given; method in brief: as §1

Row | SMILES | Relative activity
43 | Brc1cccc(Br)c1N(C1=NCCN1)C1CCCC1 | 0.62
44 | CC(C)=CCN(C1=NCCN1)c1c(Br)cccc1Br | 0.18
45 | CCCCN(C1=NCCN1)c1c(Br)cccc1Br | 0.46
46 | Cc1cccc(Cl)c1N(CC1CC1)C1=NCCN1 | 0.34
47 | Brc1cccc(Br)c1N(CC1CCC1)C1=NCCN1 | 0.52
48 | Fc1cccc(Cl)c1N(CC1CC1)C1=NCCN1 | 0.84
49 | Brc1cccc(Br)c1N(C1=NCCN1)C1CCCCC1 | 0.24
50 | Fc1cccc(F)c1N(CC1CC1)C1=NCCN1 | 0.13
51 | C#CCN(C1=NCCN1)c1c(Br)cccc1Br | 0.5
52 | Brc1ccc(Br)c(N(CC2CC2)C2=NCCN2)c1 | 0.12
53 | CC(C)CCN(C1=NCCN1)c1c(Br)cccc1Br | 0.48
54 | Fc1cccc(C(F)(F)F)c1N(CC1CC1)C1=NCCN1 | 0.34
55 | Clc1cccc(Br)c1N(CC1CC1)C1=NCCN1 | 1.48
56 | N=C(N)N(CC1CC1)c1c(Br)cccc1Br | <0.062
57 | Brc1cccc(Br)c1N(CC1CCCC1)C1=NCCN1 | 0.48
58 | C/C=C/CN(C1=NCCN1)c1c(Br)cccc1Br | 0.88
59 | Brc1ccc(N(CC2CC2)C2=NCCN2)c(Br)c1 | 0.062
60 | Brc1cccc(Br)c1N(Cc1cccs1)C1=NCCN1 | 0.33
61 | Brc1cccc(Br)c1N(Cc1ccco1)C1=NCCN1 | 0.22
62 | CCCCCN(C1=NCCN1)c1c(Br)cccc1Br | 0.39
63 | CC(C)CN(C1=NCCN1)c1c(Br)cccc1Br | 0.46

system: not listed separately; assay: Dissociation constant (pKa); format: physicochemical; details: not given

Row | SMILES | pKa
64 | CC(C)=CCN(C1=NCCN1)c1c(Br)cccc1Br | 10.8
65 | Fc1cccc(Cl)c1N(CC1CC1)C1=NCCN1 | 10.8
66 | Brc1cccc(Br)c1N(C1=NCCN1)C1CCCCC1 | 11.3
67 | Fc1cccc(F)c1N(CC1CC1)C1=NCCN1 | 10.3
68 | C#CCN(C1=NCCN1)c1c(Br)cccc1Br | 10.1
69 | CC(C)CCN(C1=NCCN1)c1c(Br)cccc1Br | 10.9
70 | Fc1cccc(C(F)(F)F)c1N(CC1CC1)C1=NCCN1 | 10.7
71 | Clc1cccc(Br)c1N(CC1CC1)C1=NCCN1 | 10.8
72 | C/C=C/CN(C1=NCCN1)c1c(Br)cccc1Br | 11
73 | Brc1cccc(Br)c1N(Cc1cccs1)C1=NCCN1 | 10.5
74 | Brc1cccc(Br)c1N(Cc1ccco1)C1=NCCN1 | 10.5
75 | CCCCCN(C1=NCCN1)c1c(Br)cccc1Br | 11

The remaining lines, values ahead:

Row | pKa | SMILES
76 | 11.2 | Brc1cccc(Br)c1N(C1=NCCN1)C1CCCC1
77 | 11 | CCCCN(C1=NCCN1)c1c(Br)cccc1Br
78 | 11.3 | Cc1cccc(Cl)c1N(CC1CC1)C1=NCCN1
79 | 10.9 | Brc1cccc(Br)c1N(CC1CCC1)C1=NCCN1
80 | 11 | Brc1ccc(Br)c(N(CC2CC2)C2=NCCN2)c1
81 | 11.9 | N=C(N)N(CC1CC1)c1c(Br)cccc1Br
82 | 10.9 | Brc1cccc(Br)c1N(CC1CCCC1)C1=NCCN1
83 | 11.2 | Brc1ccc(N(CC2CC2)C2=NCCN2)c(Br)c1
84 | 11 | CC(C)CN(C1=NCCN1)c1c(Br)cccc1Br
